# Results collected from several papers.
# Lines come from different studies, so protocols differ.
Compound,species,matrix,route,dose,notes,AUC(0-t)
CN1CCC[C@H](CN2c3ccccc3Sc3ccccc32)C1.Cl,mouse,plasma,oral,64 mg/kg,single dose,6010 ng·h/mL
CS(=O)(=O)CCNCc1ccc(-c2ccc3ncnc(Nc4ccc(OCc5cccc(F)c5)c(Cl)c4)c3c2)o1,nude mouse,plasma,oral,50 mg/kg,single dose,34100 ng·h/mL
CCc1cc(OC)c2nccc(N3CCc4c(cc(Cn5ccnc5)cc4-c4cn(C)nc4C(F)(F)F)C3=O)c2c1,male CD-1 mouse,plasma,oral,150 mg/kg,,224000 ng·h/mL
CSc1cc(Oc2ccnc3[nH]c(=O)cnc23)ccc1NC(=O)Nc1cc(C(C)(C)C)nn1-c1ccccc1,BALB/c mouse,plasma,oral,10 mg/kg,,275 µM·h
CCn1ncc2c(Nc3ccc(OC(F)(F)F)cc3)ncnc21,male BALB/c mouse,plasma,oral,20 mg/kg,,201 ng·h/mL
CCOc1ccc(Cc2cc([C@@H]3O[C@H](CO)[C@@H](O)[C@H](O)[C@H]3O)ccc2Cl)cc1,male C57BL/6 mouse,plasma,intravenous,1 mg/kg,,680 ng·h/mL
COc1nc(-c2cc(C)c(N[C@@H](C)c3c(F)cc(F)cc3F)nn2)ccc1-n1cnc(C)c1,male CD-1 mouse,plasma,oral,5 mg/kg,single dose,7960 ng·h/mL
CN1CCC(N2CCN(c3nccc4[nH]c(-c5ccc(F)c(F)c5)nc34)CC2)CC1,mouse,blood,intravenous,2 mg/kg,,6.77 µM·h
Cc1nc(-c2cnc(NC(C)C)n(C)c2=O)ccc1Oc1ccnc(-c2cnn(C)c2)c1,female mouse,plasma,oral,15 mg/kg,single dose,113000 ng·h/mL
Cc1c(C(=O)NN2CCCCC2)nc(-c2ccc(Cl)cc2Cl)n1-c1ccc(OS(=O)(=O)CCC(F)(F)F)cc1,mouse,plasma,oral,20 µmol/kg,single dose,6.3 µM·h
Fc1ccc(-c2nc3c(N4CCC(CN5CCOCC5)CC4)nccc3[nH]2)cc1F,mouse,blood,intravenous,2 mg/kg,,4.17 µM·h
NC(=O)c1cc(Oc2ccc(NC(=O)Nc3ccc(Cl)c(C(F)(F)F)c3)c(F)c2)cc[n+]1[O-],mouse,plasma,oral,10 mg/kg,single dose,65 ng·h/mL
CCc1cc(C(=O)NC)c2nccc(N3CCc4c(cc(Cn5ccnc5)cc4-c4cn(C)nc4C(F)(F)F)C3=O)c2c1,male CD-1 mouse,plasma,oral,50 mg/kg,,122000 ng·h/mL
COc1ccc(C(O)COc2ccc(-c3csc(-c4ccc(OCC(O)c5ccc(OC)c(OC)c5)cc4)n3)cc2)cc1OC (stereo not shown),C57BL/6 mouse,plasma,oral,30 mg/kg,,34000 ng·h/mL
CNCCN(C)c1cc(C#N)cc(CCc2cc(C)cc(N)n2)c1,male BALB/c mouse,plasma,intravenous,2 mg/kg,,180 ng·h/mL
Cc1ccc2cncc(N3CCc4c(cc(Cn5ccnc5)cc4-c4cn(C)nc4C(F)(F)F)C3=O)c2c1,male CD-1 mouse,plasma,oral,50 mg/kg,,36300 ng·h/mL
O=S(=O)(c1ccc(-c2ccc3nccc(Nc4ccncn4)c3c2)cc1)N1CCOCC1,female BALB/c mouse,brain,intraperitoneal,10 mg/kg,,120 ng·h/mL
C=CC(=O)N1CC2CC(n3nc(-c4ccc(C(=O)Nc5ccccn5)cc4)c4c(N)ncnc43)CC2C1 (stereo not shown),SCID mouse,plasma,oral,0.2 mg/kg,,8.63 ng·h/mL
CC[C@H](C)[C@@H]1NC(=O)[C@@](C)(NC(=O)[C@H](CCCNC(=N)N)NC(=O)[C@H](CC(C)C)NC(=O)[C@@H](NC(=O)[C@H](CCC(N)=O)NC(=O)[C@H](CC(C)C)NC(C)=O)[C@@H](C)O)CCCC=CCCC[C@@](C)(C(=O)N[C@@H](CC(C)C)C(=O)N[C@@H](Cc2ccc3ccccc3c2)C(N)=O)NC(=O)[C@H](CCCNC(=N)N)NC(=O)[C@H](CCC(N)=O)NC1=O,male BALB/c mouse,plasma,intravenous,15 mg/kg,,260000 ng·h/mL
